Paper PMC9958447 (Heliyon, 2023)
“Also recorded” adds a separate entry of the source.

Legend:
[1] = test system: PTZ-induced larvae of zebrafish; experiment: Behavioural assessment in PTZ-induced epilepsy zebrafish larvae; format: in vivo, zebrafish (Danio rerio)
[2] = cited from earlier work
[3] = test system: wild-type (WT) zebrafish embryos; experiment: Toxicity profiling of embryo zebrafish; format: in vivo, zebrafish (Danio rerio)
In short: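 Wild-type embryos were exposed from 5 hpf to the test compound at 0, 4.29, 8.58, 12.86, 17.15 and 21.44 μM, serially diluted from a 1 mM DMSO stock. Triplicates had 10 embryos each (n = 30). Mortality was scored daily, with LC50 at 72 hpf. Spontaneous coils were counted for 1 min at 24 hpf after 5 min habituation. Percent hatched was scored at 72 hpf. Data are mean ± SEM, analysed by one-way ANOVA with Tukey.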

[4] = test system: zc4h2 KO zebrafish larvae; experiment: Heartbeat / cardiotoxicity in zc4h2 KO zebrafish larvae; format: in vivo, zebrafish (Danio rerio); conditions: for cardiotoxicity: zebrafish larvae, judged from heartbeat
zebrafish larvae = conditions: cited from earlier work
[5] = 2.5 mM PTZ alone vs control, 5 dpf larvae
[6] = 2.5 mM PTZ, 5 dpf larvae, 8.58 μM compound 8 or 100 μM VPA, 1 h
[7] = 2.5 mM PTZ, 5 dpf larvae, 8.58 μM compound 8 or 100 μM VPA, 1 h, vs PTZ group

C1CCc2nnnn2CC1 [PTZ, pentylenetetrazol]
distance and speed of zebrafish [1, 5]: significantly increased
total number of freezes [1, 5]: significantly increased

O=c1onc(-c2cccs2)n1Cc1ccc(F)cc1Cl [GM90432, 4-(2-chloro-4-fluorobenzyl)-3-(2-thienyl)-1,2,4-oxadiazol-5(4H)-one]
blood-brain barrier passage [2]: effectively cross the blood-brain barrier

O=C(/C=C/c1cc(F)cc(F)c1)c1ccc[nH]1 [Compound 8, (E)-3-(3,5-difluorophenyl)-1-(1H-pyrrol-2-yl)prop-2-en-1-one]
distance spent in the inner area (thigmotaxis) [1, 6]: significantly increased
total duration of freezing [1, 6]: increased
average velocity (average speed travelled) [1, 7]: significant decrease
number of freezing count [1, 7]: significant reduction
total velocity (total speed travelled) [1, 7]: significant decrease
convulsive behaviour ([1]; PTZ-induced larvae): effective in reducing
mortality at the beginning of the observation period ([3]; 21.44 μM, 24 hpf): lethal
spontaneous tail coiling (STC) ([3]; >12.86 μM, 24 hpf): no tail movement
optimal safe concentration ([3]; chosen from all toxicological parameters): 8.58 µM
cumulative mortality rate ([3]; exposure of 12.86 μM or more, 24–72 hpf): > 80%
mortality compared to the control group ([3]; exposure up to 8.58 μM): no significant difference
spontaneous tail coiling (STC) compared to control ([3]; from 8.58 μM, 24 hpf): significant decrease
hatching rate ([3]; from 12.86 μM, 72 hpf): decreased significantly
heartbeat (heartbeats/min) ([4]; 5 dpf larvae, 2 h incubation, vs control groups): no significant difference
cardiotoxicity [4]: no cardiotoxic effects
cardiotoxicity ([4]; listed as compound 8): no cardiotoxic effect; also recorded: no potential cardiotoxicity

CN1C(=O)CN=C(c2ccccc2)c2cc(Cl)ccc21 [diazepam]
percentage of distance spent in the inner area (zebrafish larvae): significantly increased

CCCC(CCC)C(=O)O [VPA, sodium valproate]
distance spent in the inner area (thigmotaxis) [1, 6]: significantly increased
total duration of freezing [1, 6]: without significant changes
average velocity (average speed travelled) [1, 7]: significant decrease
distance travelled (total and average) [1, 7]: significant decrease
number of freezing count [1, 7]: significantly reduced
total velocity (total speed travelled) [1, 7]: significant decrease
